Measured values: ChEMBL document CHEMBL4673226, “Development of 5-Aminopyrazole-4-carboxamide-based Bumped-Kinase Inhibitors for Cryptosporidiosis Therapy” (J Med Chem, 2019)
≈ marks a conversion by molar mass, not a printed value. Calls of active or inactive are those of the source. The rule behind the calls is not given here.

Experiments:
[1] = Toxicity in mouse assessed as effect on serum chemistry parameters at 150 to 300 mg/kg, po QD for 7 days; type: organism-based; settings: in vivo, 168 h, dose 150-300 mg/kg, time 7 day
[2] = Toxicity in mouse assessed as effect on organ parameters at 150 to 300 mg/kg, po QD for 7 days by histological analysis; type: organism-based; settings: in vivo, 168 h, dose 150-300 mg/kg, time 7 day
[3] = Toxicity in mouse assessed as effect on CBC parameters at 150 to 300 mg/kg, po QD for 7 days; type: organism-based; settings: in vivo, 168 h, dose 150-300 mg/kg, time 7 day
[4] = Toxicity in mouse at 150 to 300 mg/kg, po QD for 7 days; type: organism-based; settings: in vivo, 168 h, dose 150-300 mg/kg, time 7 day
[5] = Toxicity in mouse assessed as induction of distress at 150 to 600 mg/kg, po; type: organism-based; settings: in vivo, dose 150-600 mg/kg
Procedure, shortened: (§1)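 Escalating single oral doses were given to mice until toxicity signs appeared. Regimens were 100, 150, 200 and 250 mg/kg, and 150, 200, 300, 400 and 600 mg/kg. Escalation was limited by solubility in the dosing solution.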

[6] = Toxicity in mouse at 150 to 600 mg/kg, po; type: organism-based; settings: in vivo, dose 150-600 mg/kg; procedure, shortened: as §1
[7] = test system: Cryptosporidium parvum; experiment: Antimicrobial activity against nano-luciferase-expressing Cryptosporidium parvum infected in IFN-gamma KO B6.129S7-Ifngtm1Ts/J mouse assessed as log reduction of infection at 15 mg/kg, po BID for 5 days beginning on day 6 post infection relative untreated control; type: functional, organism-based; settings: time 5.0 day
[8] = test system: Cryptosporidium parvum; experiment: Antimicrobial activity against nano-luciferase-expressing Cryptosporidium parvum infected in IFN-gamma KO B6.129S7-Ifngtm1Ts/J mouse assessed as log reduction of infection at 120 mg/kg, po QD for 5 days beginning on day 6 post infection relative untreated control; type: functional, organism-based; settings: time 5.0 day
[9] = test system: Cryptosporidium parvum; experiment: Antimicrobial activity against nano-luciferase-expressing Cryptosporidium parvum infected in IFN-gamma KO B6.129S7-Ifngtm1Ts/J mouse assessed as log reduction of infection at 30 mg/kg, po BID for 5 days beginning on day 6 post infection relative untreated control; type: functional, organism-based; settings: time 5.0 day
[10] = test system: Cryptosporidium parvum; experiment: Antimicrobial activity against nano-luciferase-expressing Cryptosporidium parvum infected in IFN-gamma KO B6.129S7-Ifngtm1Ts/J mouse assessed as log reduction of infection at 60 mg/kg, po BID for 5 days beginning on day 6 post infection relative untreated control; type: functional; settings: time 5 day
[11] = Clearance in mouse at 25 mg/kg, po; type: ADME, organism-based; settings: in vivo
[12] = AUC in mouse at 25 mg/kg, po; type: ADME, organism-based; set-up: dose 25 mg/kg; settings: in vivo
[13] = Protein binding in human plasma by dialysis method
[14] = Protein binding in mouse plasma by dialysis method
[15] = test system: HepG2; experiment: Toxicity in human HepG2 cells; type: cell-based
[16] = Toxicity in human CRL-8155 cells; type: cell-based
[17] = Inhibition of Cryptosporidium parvum CDPK1 assessed as reduction in ATP consumption using BioSyntide-2 substrate incubated for 90 mins by luciferase reporter gene assay
[18] = biological target: Proto-oncogene tyrosine-protein kinase Src (Homo sapiens, UniProt P12931); experiment: Inhibition of SRC (unknown origin); type: ADME
Sequence of Proto-oncogene tyrosine-protein kinase Src (P12931 2-536 limits assumed): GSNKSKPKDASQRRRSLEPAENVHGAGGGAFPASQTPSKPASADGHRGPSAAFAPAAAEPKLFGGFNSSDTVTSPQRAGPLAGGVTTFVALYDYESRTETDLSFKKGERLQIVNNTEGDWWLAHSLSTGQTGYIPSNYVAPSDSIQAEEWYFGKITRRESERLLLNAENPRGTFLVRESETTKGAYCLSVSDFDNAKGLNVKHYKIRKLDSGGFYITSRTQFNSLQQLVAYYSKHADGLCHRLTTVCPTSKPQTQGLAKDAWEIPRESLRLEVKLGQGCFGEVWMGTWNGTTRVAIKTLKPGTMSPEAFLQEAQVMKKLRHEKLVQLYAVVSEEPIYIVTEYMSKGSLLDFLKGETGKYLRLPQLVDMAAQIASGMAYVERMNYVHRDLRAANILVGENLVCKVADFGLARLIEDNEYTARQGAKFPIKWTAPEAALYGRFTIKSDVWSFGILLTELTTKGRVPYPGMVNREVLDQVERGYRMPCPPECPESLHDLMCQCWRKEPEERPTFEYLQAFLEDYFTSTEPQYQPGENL

[19] = test system: Cryptosporidium parvum; experiment: Antimicrobial activity against nano-luciferase-expressing Cryptosporidium parvum infected in IFN-gamma KO B6.129S7-Ifngtm1Ts/J mouse assessed as log reduction of infection at 5 mg/kg, po BID for 5 days beginning on day 6 post infection relative untreated control; type: functional, organism-based; settings: time 5.0 day
[20] = mouse, in vivo, po, 30 mg/kg, 168 h
[21] = test system: Cryptosporidium parvum; experiment: Antimicrobial activity against nano-luciferase-expressing Cryptosporidium parvum infected in IFN-gamma KO B6.129S7-Ifngtm1Ts/J mouse assessed as log reduction of infection at 60 mg/kg, po QD for 5 days beginning on day 6 post infection relative untreated control; settings: time 5.0 day
[22] = Toxicity in mouse assessed as effect on CBC parameters by measuring lymphocytes counts at 100 mg/kg, po QD for 7 days by histological analysis (reference value: 4060 +/- 1266 ABS/uL); type: organism-based; settings: in vivo, 168 h, time 7 day
[23] = Toxicity in mouse assessed as effect on CBC parameters by measuring white blood cell counts at 200 mg/kg, po QD for 7 days by histological analysis (reference value: […] +/- […] 10^3/uL); type: organism-based; settings: in vivo, 168 h, time 7 day
[24] = Toxicity in mouse assessed as effect on CBC parameters by measuring white blood cell counts at 100 mg/kg, po QD for 7 days by histological analysis (reference value: […] +/- […] 10^3/uL); type: organism-based; settings: in vivo, 168 h, time 7 day
[25] = Toxicity in mouse assessed as induction of organ abnormalities at 100 to 200 mg/kg, po QD for 7 days by histological analysis; type: organism-based; settings: in vivo, 168 h, dose 100-200 mg/kg, time 7 day
[26] = Toxicity in mouse at 100 to 200 mg/kg, po QD for 7 days; type: organism-based; settings: in vivo, 168 h, dose 100-200 mg/kg, time 7 day
[27] = Toxicity in mouse assessed as induction of distress at 100 to 400 mg/kg, po; type: organism-based; settings: in vivo, dose 100-400 mg/kg
[28] = Toxicity in mouse at 100 to 400 mg/kg, po; type: organism-based; settings: in vivo, dose 100-400 mg/kg
[29] = Toxicity in mouse assessed as effect on CBC parameters by measuring lymphocytes counts at 200 mg/kg, po QD for 7 days by histological analysis (reference value: 4060 +/- 1266 ABS/uL); type: organism-based; settings: in vivo, 168 h, time 7 day
[30] = Plasma concentration in mouse at 100 mg/kg, po QD for 7 days measured after 72 hrs by LC-MS/MS analysis; type: ADME, organism-based; settings: time 7 day
Procedure, shortened: (§2)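 Multiple-dose oral tolerability study in mice at 100 or 250 mg/kg over 7 days. Plasma was taken 2 h after dose 2, before dose 3, 2 h after dose 5, and 24, 48 and 72 h after dose 7. Drug was quantified by LC-MS/MS. Blood and organs were collected after the final dose.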

[31] = Plasma concentration in mouse at 100 mg/kg, po QD for 7 days measured after 24 hrs by LC-MS/MS analysis; type: ADME, organism-based; settings: time 7 day; procedure, shortened: as §2
[32] = Plasma concentration in mouse at 100 mg/kg, po QD for 7 days measured after 48 hrs by LC-MS/MS analysis; type: ADME, organism-based; settings: time 7 day; procedure, shortened: as §2
[33] = Plasma concentration in mouse at 100 mg/kg, po QD for 5 days measured after 2 hrs by LC-MS/MS analysis; type: ADME, organism-based; settings: time 5 day; procedure, shortened: as §2
[34] = Plasma concentration in mouse at 100 mg/kg, po QD for 2 days measured after 2 hrs by LC-MS/MS analysis; type: ADME, organism-based; settings: time 2 day; procedure, shortened: as §2
[35] = Toxicity in mouse assessed as effect on serum chemistry parameters at 100 to 250 mg/kg, po QD for 7 days; type: organism-based; settings: in vivo, 168 h, dose 100-250 mg/kg, time 7 day
[36] = Toxicity in mouse assessed as effect on CBC parameters at 100 to 250 mg/kg, po QD for 7 days; type: organism-based; settings: in vivo, 168 h, dose 100-250 mg/kg, time 7 day
[37] = Toxicity in mouse assessed as effect on organ parameters at 100 to 250 mg/kg, po QD for 7 days by histological analysis; type: organism-based; settings: in vivo, 168 h, dose 100-250 mg/kg, time 7 day
[38] = Toxicity in mouse assessed as induction of lethargy at 250 mg/kg, po QD for 7 days; type: organism-based; settings: in vivo, 168 h, time 7 day
[39] = Toxicity in mouse at 100 mg/kg, po QD for 7 days; type: organism-based; settings: in vivo, 168 h, time 7 day
[40] = Toxicity in mouse assessed as induction of lack of grooming at 250 mg/kg, po QD for 7 days; type: organism-based; settings: in vivo, 168 h, time 7 day
[41] = Toxicity in mouse assessed as induction of distress at 100 to 250 mg/kg, po; type: organism-based; settings: in vivo, dose 100-250 mg/kg; procedure, shortened: as §1
[42] = Toxicity in mouse at 100 to 250 mg/kg, po; type: organism-based; settings: in vivo, dose 100-250 mg/kg; procedure, shortened: as §1
[43] = test system: Cryptosporidium parvum; experiment: Antimicrobial activity against nano-luciferase-expressing Cryptosporidium parvum infected in IFN-gamma KO B6.129S7-Ifngtm1Ts/J mouse assessed as log reduction of infection at 15 mg/kg, po QD for 5 days beginning on day 6 post infection relative untreated control; type: functional, organism-based; settings: time 5.0 day
[44] = test system: Cryptosporidium parvum; experiment: Antimicrobial activity against nano-luciferase-expressing Cryptosporidium parvum infected in IFN-gamma KO B6.129S7-Ifngtm1Ts/J mouse assessed as log reduction of infection at 30 mg/kg, po QD for 5 days beginning on day 6 post infection relative untreated control; type: functional, organism-based; settings: time 5.0 day
[45] = test system: Cryptosporidium parvum; experiment: Antimicrobial activity against nano-luciferase-expressing Cryptosporidium parvum infected in IFN-gamma KO B6.129S7-Ifngtm1Ts/J mouse assessed as log reduction of infection at 60 mg/kg, po QD for 5 days beginning on day 6 post infection relative untreated control; settings: time 5 day
[46] = Drug level in mouse fecus at 25 mg/kg, po; settings: read-out: Drug uptake, in vivo
[47] = Clearance in mouse at 10 mg/kg, po; type: ADME, organism-based; settings: in vivo
[48] = AUC in mouse at 10 mg/kg, po; type: ADME, organism-based; set-up: dose 10 mg/kg; settings: in vivo
[49] = Solubility in pH 2.0 solution; settings: buffer
[50] = Solubility in pH 6.5 solution; settings: buffer
[51] = mouse, in vivo, po, 30 mg/kg, 96 h
[52] = Plasma concentration in mouse at 250 mg/kg, po QD for 5 days measured after 2 hrs by LC-MS/MS analysis
[53] = Plasma concentration in mouse at 250 mg/kg, po QD for 3 days measured on pre dose by LC-MS/MS analysis
[54] = Plasma concentration in mouse at 250 mg/kg, po QD for 2 days measured after 2 hrs by LC-MS/MS analysis
[55] = Plasma concentration in mouse at 100 mg/kg, po QD for 3 days measured on pre dose by LC-MS/MS analysis
[56] = Plasma concentration in mouse at 250 mg/kg, po QD for 7 days measured after 72 hrs by LC-MS/MS analysis
[57] = Plasma concentration in mouse at 250 mg/kg, po QD for 7 days measured after 48 hrs by LC-MS/MS analysis
[58] = Plasma concentration in mouse at 250 mg/kg, po QD for 7 days measured after 24 hrs by LC-MS/MS analysis

CCOc1ccc2cc(-c3nn(C(C)(C)CCO)c(N)c3C(N)=O)ccc2c1
Activity [1]: Non-Toxic
Activity [2]: Non-Toxic
Activity [3]: Non-Toxic
Activity [4]: Non-Toxic
Activity [5]: Non-Toxic
Activity [6]: Non-Toxic
Activity [7]: inactive
Activity [8]: Active
Activity [9]: Active
log reduction [10]: 3.37
CL/F [11]: 11.1 mL/min
AUC [12]: 144.5 µmol·min/L
PPB [13]: 99%
PPB [14]: 94%
Activity [15]: Non-Toxic
Activity [16]: Non-Toxic
IC50 [17]: 2.5 nM
IC50 [18]: > 10000 nM
Activity [19]: inactive
Cmax [20]: 0.51 µM
Activity [21]: inactive

CC(C)(CO)Cn1nc(-c2ccc3cc(OC4CC4)ccc3c2)c(C(N)=O)c1N
Activity [22]: 1194 abs/uL
Activity [23]: 1.5 10^3 /uL
Activity [24]: 1.5 10^3 /uL
Activity [25]: Non-Toxic
Activity [26]: Non-Toxic
Activity [27]: Non-Toxic
Activity [28]: Non-Toxic
Activity [15]: Non-Toxic
Activity [16]: Non-Toxic
Activity [29]: 1301 abs/uL

CC(C)(C)n1nc(-c2ccc3cc(OC4CC4)ccc3c2)c(C(N)=O)c1N
concentration at 168 h [30]: 0.3 µM
concentration at 168 h [31]: 26.4 µM
concentration at 168 h [32]: 4.8 µM
concentration at 120 h [33]: 49.2 µM
concentration at 48 h [34]: 36.6 µM
Activity [35]: Non-Toxic
Activity [36]: Non-Toxic
Activity [37]: Non-Toxic
Activity [38]: Toxic
Activity [39]: Non-Toxic
Activity [40]: Toxic
Activity [41]: Non-Toxic
Activity [42]: Non-Toxic
Activity [43]: inactive
Activity [44]: Active
FC [45]: 3.52
concentration [46]: 0.42 µM
CL/F [47]: 0.5 mL/min
AUC [48]: 9098 µmol·min/L
PPB [13]: 82%
solubility [49]: 83 µM (≈ 30.2 µg/mL)
solubility [50]: 65 µM (≈ 23.7 µg/mL)
PPB [14]: 95%
Activity [15]: Non-Toxic
Activity [16]: Non-Toxic
IC50 [17]: 4.3 nM
IC50 [18]: > 10000 nM
Cmax [51]: 28.8 µM
concentration at 120 h [52]: 72.2 µM
concentration at 72 h [53]: 36.1 µM
concentration at 48 h [54]: 40.1 µM
concentration at 72 h [55]: 19.9 µM
concentration at 168 h [56]: 0.7 µM
concentration at 168 h [57]: 2.3 µM
concentration at 168 h [58]: 24.6 µM
